According to publication PMC3846926 (Neuropharmacology, 2010):
“Also recorded” adds a separate entry of the source.

Legend:
[1] = tested on: ASIC currents in cultured hippocampal neurons; experiment: ASIC currents in primary cultured hippocampal neurons, whole-cell voltage clamp; assay type: cell-based, mouse; details: for Inhibition (potency), grade in words: diarylamidines of Table 1, cultured hippocampal neurons; for effect on rates of desensitization of ASIC currents: sub-maximal concentrations
ASIC current = details: Wu et al., 2004, cited from earlier work
ASIC1a = biological target: T1, ASIC1a (Rattus norvegicus, UniProt P55926); experiment: ASIC1a currents in oocytes; assay type: cell-based; details: 100 µM
T1 sequence (P55926 1-526): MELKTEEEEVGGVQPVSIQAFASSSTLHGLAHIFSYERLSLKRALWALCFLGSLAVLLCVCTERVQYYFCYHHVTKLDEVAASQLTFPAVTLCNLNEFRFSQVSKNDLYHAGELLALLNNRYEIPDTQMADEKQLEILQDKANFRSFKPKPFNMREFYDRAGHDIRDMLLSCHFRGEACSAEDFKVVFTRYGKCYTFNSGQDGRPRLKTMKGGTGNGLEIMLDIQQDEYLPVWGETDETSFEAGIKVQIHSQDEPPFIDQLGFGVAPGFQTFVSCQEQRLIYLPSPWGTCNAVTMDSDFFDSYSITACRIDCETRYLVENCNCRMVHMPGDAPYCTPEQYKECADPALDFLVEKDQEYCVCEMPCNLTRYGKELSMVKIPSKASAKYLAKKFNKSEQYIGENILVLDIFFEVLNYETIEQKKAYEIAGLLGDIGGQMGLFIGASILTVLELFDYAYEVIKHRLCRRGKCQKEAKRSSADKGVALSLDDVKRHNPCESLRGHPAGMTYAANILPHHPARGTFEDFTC

[2] = tested on: ENaC channels expressed in oocytes; experiment: ENaC current in Xenopus oocytes, two-electrode voltage clamp; assay type: cell-based; details: 100 µM; for effect on ENaC activities: oocytes; for relative current of ENaC with compound: relative to control without diarylamidine, holding -70 mV
Outline: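 Defolliculated (collagenase, 60–120 min) stage V–VI Xenopus laevis oocytes were injected with 1 ng ENaC α/β/γ cRNA and kept 3 days at 19 °C in low-Na+ ringer. Two-electrode voltage clamp at −70 mV, 22–26 °C, in ringer pH 7.4. Amiloride superfusion was replaced by amiloride-free solution, then test compound (100 µM) was applied without amiloride. Amiloride-sensitive current recorded at 1 kHz.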

[3] = tested on: cultured hippocampal neurons; assay type: cell-based, mouse; details: 10 µM, current clamp
homomeric ASIC2a = biological target: T2, homomeric ASIC2a (Rattus norvegicus, UniProt Q62962); experiment: ASIC2a current in transfected CHO cells, patch clamp; assay type: cell-based; details: pH 5, read-out: inhibition of ASIC2a current
T2 sequence (Q62962 1-512): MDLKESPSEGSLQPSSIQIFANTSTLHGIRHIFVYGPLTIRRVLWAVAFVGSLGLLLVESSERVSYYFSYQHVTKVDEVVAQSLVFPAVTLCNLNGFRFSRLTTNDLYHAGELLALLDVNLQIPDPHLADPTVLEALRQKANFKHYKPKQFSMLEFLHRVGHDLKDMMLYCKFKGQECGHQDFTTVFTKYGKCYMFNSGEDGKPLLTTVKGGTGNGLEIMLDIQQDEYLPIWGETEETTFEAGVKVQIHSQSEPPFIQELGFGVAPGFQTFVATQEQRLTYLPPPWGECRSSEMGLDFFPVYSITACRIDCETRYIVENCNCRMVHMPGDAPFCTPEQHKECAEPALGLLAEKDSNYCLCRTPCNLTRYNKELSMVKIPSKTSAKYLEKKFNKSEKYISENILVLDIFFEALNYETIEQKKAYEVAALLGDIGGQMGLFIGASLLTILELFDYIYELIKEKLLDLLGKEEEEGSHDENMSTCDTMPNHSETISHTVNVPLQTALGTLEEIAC
Outline: (§1)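 CHO cells in F12 with 10% fetal bovine serum, cotransfected at ~50% confluence with the individual ASIC subunit cDNA (1.8 µg) plus GFP DNA (0.2 µg) per dish. GFP-positive cells whole-cell patch-clamped 48–72 h after plating, held at −60 mV. Activating pH: 6.0 (ASIC1a, 1b), 5.0 (ASIC2a), 6.5 (ASIC3). Test compound perfused 2 min. Currents normalized to control; IC50 from logistic fit; mean ± S.E.M.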

homomeric ASIC1b = biological target: T3, homomeric ASIC1b (Rattus norvegicus, UniProt P55926); experiment: ASIC1b current in transfected CHO cells, patch clamp; assay type: cell-based; details: pH 6, read-out: inhibition of ASIC1b current
T3 sequence (P55926 1-559 isoform P55926-3): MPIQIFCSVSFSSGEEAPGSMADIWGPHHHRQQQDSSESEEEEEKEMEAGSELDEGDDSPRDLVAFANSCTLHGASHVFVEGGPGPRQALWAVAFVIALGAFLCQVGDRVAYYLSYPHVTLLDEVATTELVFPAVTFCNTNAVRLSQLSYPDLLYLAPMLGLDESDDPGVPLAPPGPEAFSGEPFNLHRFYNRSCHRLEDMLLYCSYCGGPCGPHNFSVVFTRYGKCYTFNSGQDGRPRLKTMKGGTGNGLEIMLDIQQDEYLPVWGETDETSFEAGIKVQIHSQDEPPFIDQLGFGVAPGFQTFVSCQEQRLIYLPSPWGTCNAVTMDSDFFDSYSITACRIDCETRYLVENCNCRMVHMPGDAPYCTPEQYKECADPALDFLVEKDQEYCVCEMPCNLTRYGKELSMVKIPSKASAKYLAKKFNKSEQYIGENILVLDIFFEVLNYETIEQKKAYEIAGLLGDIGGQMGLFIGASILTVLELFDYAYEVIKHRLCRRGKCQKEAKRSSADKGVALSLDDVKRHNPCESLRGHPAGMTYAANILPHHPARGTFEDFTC
Outline: as §1

homomeric ASIC3 = biological target: T4, homomeric ASIC3 (Rattus norvegicus, UniProt O35240); experiment: ASIC3 current in transfected CHO cells, patch clamp; assay type: cell-based; details: pH 6.5, read-out: inhibition of ASIC3 current
T4 sequence (O35240 1-533): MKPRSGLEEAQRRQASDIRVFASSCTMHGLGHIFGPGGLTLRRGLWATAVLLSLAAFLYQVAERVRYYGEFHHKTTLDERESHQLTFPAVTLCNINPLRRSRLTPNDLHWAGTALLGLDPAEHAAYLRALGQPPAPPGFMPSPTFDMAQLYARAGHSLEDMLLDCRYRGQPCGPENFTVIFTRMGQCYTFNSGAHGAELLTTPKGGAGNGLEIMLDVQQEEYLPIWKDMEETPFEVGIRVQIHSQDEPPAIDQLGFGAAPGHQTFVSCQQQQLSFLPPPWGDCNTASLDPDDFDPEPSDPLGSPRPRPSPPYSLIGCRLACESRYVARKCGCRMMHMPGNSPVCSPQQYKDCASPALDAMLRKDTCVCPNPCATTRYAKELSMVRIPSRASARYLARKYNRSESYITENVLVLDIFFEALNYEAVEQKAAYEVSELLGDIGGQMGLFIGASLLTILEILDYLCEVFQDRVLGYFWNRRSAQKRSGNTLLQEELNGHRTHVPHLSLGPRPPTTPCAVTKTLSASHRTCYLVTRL
Outline: as §1

homomeric ASIC1a = biological target: T5, homomeric ASIC1a (Rattus norvegicus, UniProt P55926); experiment: ASIC1a current in transfected CHO cells, patch clamp; assay type: cell-based
T5 sequence (P55926 1-526): T1 sequence (P55926 1-526)
Outline: as §1

ENaC = details: read-out: IC50 on ENaC; very weak inhibition; ref Ugawa et al., 2007; cited from earlier work
[4] = 200 µM, cultured hippocampal neurons

In the case of `N=C(N)NC(=O)c1nc(Cl)c(N)nc1N` [Amiloride], the “effect on desensitization of ASIC current” value ([1]; amiloride 80 µM co-applied with pH 5.8) is given as “did not accelerate; also recorded: little effect”, the “desensitization time constant of ASIC currents” value (shortened to “desensitization time constant”) ([1]; amiloride 80 µM co-applied with pH 5.8, control 0.83 ± 0.15 s) is given as 0.72 ± 0.14 s and the IC50 (ASIC current; read-out: IC50 on ASIC current, ref Waldmann et al., 1997) is given as 10 to 20 µM. The “concentration required to completely block the neuronal ASIC currents” value (ASIC current; ref Baron et al., 2002) was 200 to 500 µM.
For `CC1(C)[C@@H](OC(=O)CCC(=O)O)CC[C@]2(C)[C@H]3C(=O)C=C4[C@@H]5C[C@@](C)(C(=O)O)CC[C@]5(C)CC[C@@]4(C)[C@]3(C)CC[C@@H]12` [Carbenoxolone], the “effect on ASIC currents” value [1, 4] was “failed to inhibit; also recorded: did not inhibit”.
With `N=C(N)c1ccc(-c2cc3ccc(C(=N)N)cc3[nH]2)cc1` [DAPI, 4′,6-diamidino-2-phenylindole] the “block of ASIC1a currents in oocytes” value (ASIC1a) was “almost completely”, the “Inhibition (potency), grade in words” value [1] was “Strong inhibition” and the “effect on rates of desensitization of ASIC currents” value (“effect on rates” for short) [1] was “did not have marked effects”. For the same compound, the “effect on ENaC activities” value [2] was “did not inhibit; also recorded: ineffective” and the “relative current of ENaC with compound” value [2] was 0.98 ± 0.04.
In the case of `N=C(N)c1ccc(/N=N/Nc2ccc(C(=N)N)cc2)cc1` [Diminazene], the “block of ASIC1a currents in oocytes” value (ASIC1a) is reported as “almost completely”, the “effect on low pH-induced depolarization and excitation” value [3] is reported as “dramatically attenuated; also recorded: markedly attenuated” and the inhibition at 3 µM (homomeric ASIC2a) is reported as 51 ± 6.1%. The inhibition at 3 µM (homomeric ASIC1b) was 92 ± 0.5%, the “desensitization time constant” value ([1]; 1 µM by perfusion, control 1.7 ± 0.2 s) was 0.4 ± 0.1 s and the “Inhibition (potency), grade in words” value [1] was “Strong inhibition”. The “desensitization time constant” value ([1]; diminazene 3 µM co-applied with pH 5.8, control 1.6 ± 0.3 s) was 0.4 ± 0.1 s, the “effect on ENaC activities” value [2] was “did not inhibit; also recorded: ineffective” and the “relative current of ENaC with compound” value [2] was 1.11 ± 0.05. For the same compound, the inhibition at 3 µM (homomeric ASIC3) was 74 ± 0.6%, the IC50 (homomeric ASIC1a) was about 3 µM and the inhibition at 3 µM (homomeric ASIC1a; CHO, pH 6, read-out: inhibition of ASIC1a current) was 39 ± 3.8%.
With `N=C(N)c1ccc(/C=C/c2ccc(C(=N)N)cc2O)cc1` [Hydroxystilbamidine] the IC50 [1] was 1.5 µM, the “Inhibition (potency), grade in words” value [1] was “Strong inhibition” and the “effect on rates” value [1] was “did not have marked effects”. For the same compound, the “effect on ENaC activities” value ([2]; listed as HSB) was “did not inhibit” and the “relative current of ENaC with compound” value [2] was 1.02 ± 0.04.
In the case of `O=C(Nc1cccc(C2=NCCN2)c1)Nc1cccc(C2=NCCN2)c1` [Imidocarb], the “inhibition of ASIC currents” value [1, 4] is reported as “Inhibit 42 ± 7% at 200 µM”.
In the case of `N=C(N)c1ccc2cc(OC(=O)c3ccc(N=C(N)N)cc3)ccc2c1` [Nafamostat], the IC50 (ENaC) is listed as about 1000 µM.
With `Cn1cc(NC(=O)c2cc(NC(=O)CN=C(N)N)cn2C)cc1C(=O)NCCC(=N)N` [Netropsin] the “effect on ASIC currents” value ([1]; 100 µM, cultured hippocampal neurons) was “did not inhibit” and the “effect on ASIC currents” value ([1]; concentration not given) was “without effect; also recorded: failed to inhibit”.
For `N=C(N)c1ccc(OCCCCCOc2ccc(C(=N)N)cc2)cc1` [Pentamidine], the “block of ASIC1a currents in oocytes” value (ASIC1a) was 77%, the “Inhibition (potency), grade in words” value [1] was “Inhibition” and the “effect on rates” value [1] was “did not have marked effects”. The “effect on ENaC activities” value [2] was “did not inhibit; also recorded: ineffective” and the “relative current of ENaC with compound” value [2] was 1.02 ± 0.03.
With `Cc1ccc(C(=O)Nc2ccc(S(=O)(=O)O)c3cc(S(=O)(=O)O)cc(S(=O)(=O)O)c23)cc1NC(=O)c1cccc(NC(=O)Nc2cccc(C(=O)Nc3cc(C(=O)Nc4ccc(S(=O)(=O)O)c5cc(S(=O)(=O)O)cc(S(=O)(=O)O)c45)ccc3C)c2)c1` [suramin] the “effect on ASIC currents” value ([1]; 500 µM, cultured hippocampal neurons) was “failed to inhibit”.
